An excerpt weighted towards active compounds, which were near 3.5% of everything screened.
PAFAH1B3 inh = inhibitors of human PAFAH1B3; Q15102; hit rate 0.28% among 340,000; recombinant PAFAH1B3, FP-rhodamine probe, fluorescence polarization; inhibition, % at 3.39 µM;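 active = inhibition above the screen-wide average of all tested compounds plus 3 SD, cut at about 25% in these data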
PAFAH1B2 inh = PAFAH1B2 (human) inhibition; hit rate 1.2% among 340,000; P68402; AID 492953; recombinant PAFAH1B2, FP-rhodamine activity probe, fluorescence polarization; inhibition, % at 3.39 µM;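 active = inhibition above the mean of all tested compounds plus 3 SD, cut at about 24% in these data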
PREPL inh = inhibitors of human prolyl oligopeptidase-like enzyme PREPL. recombinant PREPL, fluorescence polarization activity-based probe. inhibition, % at 5.96 µM. hit rate 0.68% among 320,000. AID 2751; in the data active = inhibition above about 43%
Target sequence (Q4J6C6 whole entry, looked up): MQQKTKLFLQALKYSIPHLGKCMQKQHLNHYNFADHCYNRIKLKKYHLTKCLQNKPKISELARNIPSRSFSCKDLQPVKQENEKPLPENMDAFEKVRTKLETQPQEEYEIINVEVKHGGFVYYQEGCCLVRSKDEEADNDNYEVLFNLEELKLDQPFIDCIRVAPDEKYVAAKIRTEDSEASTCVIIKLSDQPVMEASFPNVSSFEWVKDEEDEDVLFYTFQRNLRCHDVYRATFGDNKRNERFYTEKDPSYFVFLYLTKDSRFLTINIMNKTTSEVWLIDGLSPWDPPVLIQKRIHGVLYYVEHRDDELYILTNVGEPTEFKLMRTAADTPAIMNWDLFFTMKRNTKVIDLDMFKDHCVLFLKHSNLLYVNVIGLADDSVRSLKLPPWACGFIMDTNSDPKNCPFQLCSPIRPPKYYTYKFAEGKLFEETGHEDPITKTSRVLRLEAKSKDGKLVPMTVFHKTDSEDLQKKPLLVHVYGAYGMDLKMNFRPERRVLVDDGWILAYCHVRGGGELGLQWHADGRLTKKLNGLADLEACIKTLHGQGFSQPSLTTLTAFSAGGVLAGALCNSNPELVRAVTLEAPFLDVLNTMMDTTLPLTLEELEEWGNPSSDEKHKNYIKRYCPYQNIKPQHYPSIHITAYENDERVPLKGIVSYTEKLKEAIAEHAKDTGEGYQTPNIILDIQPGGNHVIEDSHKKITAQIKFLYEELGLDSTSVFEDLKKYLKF
PAFAH2 FP inh = PAFAH2 (human) inhibition. Q99487. inhibition, % at 3.39 µM. hit rate 0.99% among 340,000. recombinant PAFAH2, FP-rhodamine activity probe, fluorescence polarization;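 active = inhibition above the mean over all tested compounds plus 3 SD, cut at about 30% in these data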;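 note: inhibitors block probe labeling of enzyme so polarization drops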
pPAFAH FP inh = inhibitors of human plasma PAF acetylhydrolase (pPAFAH); Q13093; recombinant pPAFAH, FP-rhodamine probe fluorescence polarization; inhibition, % at 3.39 µM; hit rate 1.5% among 330,000;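 active = inhibition above the mean inhibition across the screen plus 3 SD, cut at about 25% in these data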;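 note: inhibitors block binding of the rhodamine activity-based probe so polarization drops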
Apaf-1 inh = human Apaf-1 inhibition; O14727; reconstituted apoptosome caspase-3 activity, DEVD-Rh110 fluorescence; inhibition, % at 20 µM; hit rate 0.71% among 330,000; AID 489030; active = inhibition of at least 40% at 20 µM
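System: reconstituted apoptosome with Apaf-1, cytochrome c, caspase-9, procaspase-3, dATP; Signal: Rh110 fluorescence intensity; Schedule: 30 min compound preincubation, 50 min activation, room temperature; Reagent: cytochrome c trigger plus (Z-DEVD)2-Rh110 caspase-3 substrate.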
A number is an active result; . = inactive; / = no result given.

SMILES	PAFAH1B3 inh	PAFAH1B2 inh	PREPL inh	PAFAH2 FP inh	pPAFAH FP inh	Apaf-1 inh
Cc1ccc(CCNC(=O)C2CCCN(S(=O)(=O)c3c(C)nn(C)c3C)C2)cc1 (centres undefined)	.	29.1	.	.	.	.
O=C(Nc1cccc([N+](=O)[O-])c1)Nc1ccc2c(c1)OCCO2	.	.	.	.	.	.
COc1ccccc1NC(=O)C(=O)NNS(=O)(=O)c1ccc2ccccc2c1	.	33.7	.	.	.	.
O=C(COC(=O)c1cccc(S(=O)(=O)N2CCc3ccccc32)c1)Nc1ncc(Cl)cc1Cl	.	.	.	.	.	.
CCOc1ccc(CCNC(=O)CCS(=O)(=O)c2ccc(OC)cc2)cc1OCC	.	.	.	.	34	.
O=C(Nc1ccc(S(=O)(=O)Nc2ncccn2)cc1)C12CC3CC(CC(Cl)(C3)C1)C2	.	29.7	.	.	.	.
O=C(CCN1C(=O)/C(=C/c2ccccc2)SC1=S)Nc1ccccn1	.	.	.	.	.	.
Cc1cccc(CN2CCC(N3CC(C)OC(C)C3)CC2)c1 (centres undefined)	.	.	.	.	.	.
C[C@H]1CN([C@@H](C)CO)C(=O)c2cccc(NC(=O)Nc3ccc(C(F)(F)F)cc3)c2O[C@@H]1CN(C)C(=O)Nc1ccc(F)cc1	.	52.2	.	.	.	.
O=C(NNC(=S)Nc1ccc(Cl)c(Cl)c1)c1cccc([N+](=O)[O-])c1	/	/	.	/	32	.
CC(=O)c1ccc(S(=O)(=O)NCCC(=O)OCC(=O)NCCc2ccccc2)cc1	.	.	.	.	.	.
Cc1c([N+](=O)[O-])c(C(=O)NC2CCCC2)nn1C	.	.	/	.	/	.
CNC(=O)c1c(NC(=O)c2ccc(S(=O)(=O)N3CCCC3)cc2)sc2c1CCN(C(C)C)C2	/	/	44.3	/	.	.
O=C(O)CN1C(=O)C2C3CC(C2C1=O)C1C(c2ccccc2)c2sc(=O)[nH]c2SC31 (centres undefined)	.	72.0	.	.	.	.
COc1cccc2c(Cl)c(CCCl)c(C)nc12	.	.	.	.	.	.
N/C(=N\S(=O)(=O)c1cccs1)c1ccccc1	.	.	.	.	.	.
COC(=O)c1cc(=O)n2c(sc3ccccc32)c1C#N	.	.	.	.	.	.
c1ccc(-n2cnc3cc(NCc4ccccn4)ccc32)cc1	.	.	55.0	.	.	.
COc1cccc(-c2nc(-c3ccccc3)[nH]c(=O)c2C#N)c1	.	.	.	.	.	.
O=C(COC(=O)CCC1CCCC1)Nc1cccc(S(=O)(=O)N2CCOCC2)c1	.	.	.	.	25.5	.
Oc1ccc(/C=N/Nc2ccc3ccccc3c2)c(O)c1	.	.	.	.	25.3	.
CCOC(=O)c1ccc(N2CSC3=C(C#N)C(c4ccc(OC)cc4OC)CC(=O)N3C2)cc1 (centres undefined)	.	.	.	.	.	50.3
O=C(NCCCN1CCOCC1)c1cccc(S(=O)(=O)Nc2ccc(F)cc2)c1	.	.	.	.	27.0	.
Cc1ccc(NC2Sc3ccccc3NC2=O)cc1 (centres undefined)	.	.	.	.	.	.
C[C@H](CO)N1C[C@H](C)[C@@H](CN(C)S(C)(=O)=O)Oc2c(NC(=O)Nc3ccc(C(F)(F)F)cc3)cccc2C1=O	.	.	.	.	.	.
SMILES	PAFAH1B3 inh	PAFAH1B2 inh	PREPL inh	PAFAH2 FP inh	pPAFAH FP inh	Apaf-1 inh
O=C(CSc1nccc(=O)[nH]1)Nc1cccc(S(=O)(=O)N2CCOCC2)c1	.	.	.	.	29.9	.
Cc1cccc(C)c1N1CCN(S(=O)(=O)N(C)C)CC1	.	.	.	.	.	.
O=C(NCCCN1CCCC1=O)c1cc(NS(=O)(=O)c2ccc(F)cc2)cc(NS(=O)(=O)c2ccc(F)cc2)c1	.	.	.	.	33.6	.
COc1cc2c(cc1OC)C(COc1cccc(C(F)(F)F)c1)NCC2 (centres undefined)	.	.	.	.	.	.
CC(=O)Nc1ccc(S(=O)(=O)N2CCN(C(=O)N3CCOCC3)CC2)cc1	.	.	.	.	.	.
Cc1ccc2nc(-c3ccc(NS(=O)(=O)c4c(C)n(C)c(=O)n(C)c4=O)cc3)sc2c1	.	.	.	.	.	.
O=C(/C=C/c1ccccc1)N1CCN(c2ccc([N+](=O)[O-])c(N3CCOCC3)c2)CC1	.	.	.	.	.	.
CCOC(=O)c1ccc(NC(=O)C(C)N2C(=O)c3ccccc3C2=O)cc1 (centres undefined)	.	.	.	.	.	.
COc1ccc(CN(Cc2cc3cccc(C)c3n3nnnc23)C(=O)N2CCOCC2)cc1	.	.	.	.	.	.
N#CC1=C(N)c2ccccc2CC12CCCCC2	.	34.8	.	.	.	.
COc1cccc(CNC(=O)CSCC(=O)Nc2ccc(C)cc2)c1	.	.	.	.	.	.
CC(=O)Nc1ccc(NC(=O)C(C)OC(=O)C2(c3ccc(F)cc3)CCCC2)cc1 (centres undefined)	.	40.7	.	.	.	.
CNS(=O)(=O)c1cccc(C(=O)OC2CCOC2=O)c1 (centres undefined)	.	.	.	.	.	.
CCCNC(=O)NC(=O)CN1C(=O)NC(C)(c2ccc3ccccc3c2)C1=O (centres undefined)	.	.	.	.	.	.
O=C(CCc1ccc(S(=O)(=O)N2CCOCC2)cc1)N/N=C/c1ccc(O)c(O)c1O	.	.	.	.	27.8	.
CCOC(=O)N1CCN(C2=C(NS(=O)(=O)c3ccc(C)cc3)C(=O)c3ccccc3C2=O)CC1	.	.	.	.	.	86
O=C(CCN1C(=O)/C(=C/c2ccccc2F)SC1=S)N[C@@H](CO)Cc1ccccc1	.	37.9	.	.	.	.
CC(C)CC1=C/C(=C/c2ccc(-c3ccccc3)o2)C(=O)O1	.	.	.	.	29.1	.
CCN(CC)c1ccc(/C=C2\CCC(/C=N/NC(=O)c3ccc(=O)n(C)c3)=C2N2CCOCC2)cc1	.	.	.	.	29.2	.
Cc1noc(/C=C/N(C)C)c1S(=O)(=O)N1CCCC(C(=O)NCCC2=CCCCC2)C1 (centres undefined)	.	.	.	.	25.2	.
Cc1cc2n(n1)C(c1ccc(N(C)C)cc1)Nc1ccccc1-2 (centres undefined)	.	.	.	.	26.5	.
Cc1cc(C)c(OCC(=O)OCC(=O)NCCC2=CCCCC2)c(C)c1	.	.	.	.	33.3	.
CC1CCC2(CC1)SCC(=O)N2c1ccc(F)cc1 (centres undefined)	.	24.6	.	.	.	.
Cc1ccc2oc(C(=O)N3CCC(O)(c4cccc(C(F)(F)F)c4)CC3)c(C)c2c1	.	.	.	.	.	.
CCC(Sc1nc(-c2cccc(OC)c2)c(C#N)c(=O)[nH]1)C(=O)Nc1nnc(C(C)C)s1 (centres undefined)	.	35.5	.	.	.	.

Compound activity from PubChem BioAssay.
